Experimental data from ChEMBL document CHEMBL4699593, “Identification of 2,4-Disubstituted Imidazopyridines as Hemozoin Formation Inhibitors with Fast-Killing Kinetics and In Vivo Efficacy in the Plasmodium falciparum NSG Mouse Model” (J Med Chem, 2020).
In brackets after ≈: the same amount, converted by molar mass.

What was measured:
Plasmodium falciparum [1] = test: Antiplasmodial activity against multidrug-sensitive asexual blood stage Plasmodium falciparum NF54 strain assessed as reduction in parasite growth after 72 hrs by NBT reagent based LDH assay; type: functional, organism-based; conditions: NF54, 72 h
Plasmodium falciparum [2] = test: Antiplasmodial activity against multidrug-resistant asexual blood stage Plasmodium falciparum K1 strain assessed as reduction in parasite growth after 72 hrs by NBT reagent based LDH assay; type: functional, organism-based; conditions: K1, 72 h
Outline: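 Asexual blood-stage K1 (multidrug-resistant) parasites were read out by the parasite lactate dehydrogenase (pLDH) assay. […] Most individual values varied less than 2× (maximum 3×).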

[3] = Aqueous solubility of compound in phosphate buffer saline at pH 6.5 incubated for 20 hrs under shaking condition by shake-flask method based HPLC-DAD analysis; type: physicochemical; conditions: phosphate buffered saline
Outline: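 Equilibrium aqueous solubility was measured at pH 6.5 using a miniaturized shake-flask method.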

CHO = test: Cytotoxicity against CHO cells assessed as reduction in cell viability by MTT assay; type: cell-based, Cricetulus griseus; conditions: chinese hamster
Outline: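 Cytotoxicity was measured in Chinese hamster ovary (CHO) cells and reported as CC50. The selectivity index is CC50 divided by NF54 IC50.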

[4] = target: Voltage-gated inwardly rectifying potassium channel KCNH2 (Homo sapiens, UniProt Q12809); test: Inhibition of human ERG by patch clamp method
Voltage-gated inwardly rectifying potassium channel KCNH2, sequence (Q12809 whole entry): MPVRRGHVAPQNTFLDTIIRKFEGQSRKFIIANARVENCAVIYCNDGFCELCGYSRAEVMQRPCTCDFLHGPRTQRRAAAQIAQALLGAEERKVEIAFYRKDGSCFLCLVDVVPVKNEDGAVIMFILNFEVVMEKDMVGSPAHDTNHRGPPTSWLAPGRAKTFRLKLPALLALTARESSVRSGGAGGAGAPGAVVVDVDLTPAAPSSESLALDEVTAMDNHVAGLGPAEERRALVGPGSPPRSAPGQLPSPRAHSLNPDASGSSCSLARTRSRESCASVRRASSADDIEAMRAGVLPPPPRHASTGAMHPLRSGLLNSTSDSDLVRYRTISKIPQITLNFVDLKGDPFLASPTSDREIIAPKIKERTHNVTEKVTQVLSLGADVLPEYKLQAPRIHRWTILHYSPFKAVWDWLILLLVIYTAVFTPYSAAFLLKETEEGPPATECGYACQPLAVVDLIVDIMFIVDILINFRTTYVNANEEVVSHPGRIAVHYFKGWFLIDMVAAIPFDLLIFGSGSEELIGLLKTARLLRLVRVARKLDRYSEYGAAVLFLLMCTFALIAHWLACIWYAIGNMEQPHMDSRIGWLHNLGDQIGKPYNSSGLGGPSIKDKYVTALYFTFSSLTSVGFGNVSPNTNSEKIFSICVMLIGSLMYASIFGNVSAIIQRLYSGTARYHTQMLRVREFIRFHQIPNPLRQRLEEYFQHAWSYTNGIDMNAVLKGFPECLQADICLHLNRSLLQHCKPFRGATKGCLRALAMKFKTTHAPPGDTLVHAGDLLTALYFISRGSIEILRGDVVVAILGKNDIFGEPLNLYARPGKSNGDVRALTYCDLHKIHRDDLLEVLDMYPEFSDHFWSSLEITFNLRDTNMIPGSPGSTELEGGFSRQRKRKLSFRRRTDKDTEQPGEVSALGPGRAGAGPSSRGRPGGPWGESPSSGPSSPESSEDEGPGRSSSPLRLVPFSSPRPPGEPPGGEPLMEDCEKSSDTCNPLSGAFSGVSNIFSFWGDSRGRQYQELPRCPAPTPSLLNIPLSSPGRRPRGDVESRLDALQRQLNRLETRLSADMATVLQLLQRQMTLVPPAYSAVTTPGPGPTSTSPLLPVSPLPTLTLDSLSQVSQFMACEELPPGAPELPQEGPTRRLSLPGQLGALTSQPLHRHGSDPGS

[5] = Selectivity index, ratio of CC50 for cytotoxicity against CHO cells assessed as reduction in cell viability to IC50 for antiplasmodial activity against multidrug-sensitive Plasmodium falciparum NF54 assessed as reduction in parasite growth; type: toxicity, cell-based; conditions: hamster, read-out: Ratio CC50/IC50
Plasmodium berghei = test: Antiplasmodial activity against luciferase-expressing Plasmodium berghei sporozoites liver stage infected in human HepG2 cells expressing GFP-CD81 fusion protein incubated for 48 hrs by luciferase reporter gene based bioluminescence assay; type: functional, organism-based; conditions: HepG2, 48 h
Outline: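 Liver-stage activity was measured in vitro with rodent P. berghei sporozoites. Values are the mean of 3 technical replicates from the luciferase assay; individual values varied less than 2×.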

Plasmodium falciparum [6] = test: Antiplasmodial activity against early stage (I to III) Plasmodium falciparum NF54 gametocytes incubated for 48 hrs under hypoxia condition by luciferase reporter gene assay; type: functional, organism-based; conditions: NF54, 48 h
Plasmodium falciparum [7] = test: Antiplasmodial activity against late stage (IV/V) Plasmodium falciparum NF54 gametocytes at 5 uM incubated for 48 hrs under hypoxia condition by luciferase reporter gene assay relative to control; type: functional
[8] = Cmax in Balb/C mouse at 2 mg/kg, iv by LC-MS/MS analysis; type: ADME, organism-based; parameters: route intravenous, dose 2 mg/kg; conditions: in vivo
Outline: (§1)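 Healthy Balb/c mice dosed i.v. or orally. Parameters come from non-compartmental analysis of compound concentration over time. […] Clearance is blood clearance (CL_b).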

[9] = Cmax in Balb/C mouse at 20 mg/kg, po by LC-MS/MS analysis; type: ADME, organism-based; parameters: route oral, dose 20 mg/kg; conditions: in vivo; outline: as §1
[10] = Tmax in Balb/C mouse at 20 mg/kg, po by LC-MS/MS analysis; type: ADME, organism-based; conditions: in vivo
Outline: (§2)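 Healthy Balb/c mice were given the compound i.v. or orally. Parameters come from non-compartmental analysis: AUC from 0 h to t_last, blood clearance, volume at steady state, terminal half-life, Tmax. Oral bioavailability F is derived from the i.v. and p.o. data.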

[11] = Terminal half life in Balb/C mouse at 2 mg/kg, iv by LC-MS/MS analysis; type: ADME, organism-based; conditions: in vivo, read-out: beta t1/2 (converted); outline: as §2
[12] = Terminal half life in Balb/C mouse at 20 mg/kg, po by LC-MS/MS analysis; type: ADME, organism-based; conditions: in vivo, read-out: beta t1/2 (converted); outline: as §2
[13] = Clearance in Balb/C mouse blood at 2 mg/kg, iv by LC-MS/MS analysis; type: ADME, organism-based; conditions: whole blood; outline: as §1
[14] = Volume of distribution at steady state in Balb/C mouse at 2 mg/kg, iv by LC-MS/MS analysis; type: ADME, organism-based; conditions: in vivo, read-out: Vdss; outline: as §2
[15] = AUC (0 to t) in Balb/C mouse at 2 mg/kg, iv by LC-MS/MS analysis; type: ADME, organism-based; parameters: dose 2 mg/kg; conditions: in vivo; outline: as §1
[16] = AUC (0 to t) in Balb/C mouse at 20 mg/kg, po by LC-MS/MS analysis; type: ADME, organism-based; parameters: dose 20 mg/kg; conditions: in vivo; outline: as §1
[17] = Oral bioavailability in Balb/C mouse at 20 mg/kg by LC-MS/MS analysis; type: ADME, organism-based; conditions: in vivo; outline: as §2
[18] = Ratio of unbound average drug concentration in Balb/c mouse at 20 mg/kg, po measured at 24 hrs to IC50 for antiplasmodial activity against multidrug-sensitive Plasmodium falciparum NF54 asexual blood stage assessed as reduction in parasite growth after 72 hrs by LDH assay; type: organism-based; conditions: in vivo
[19] = Selectivity ratio of IC50 for antiplasmodial activity against luciferase-expressing Plasmodium berghei sporozoites liver stage infected in human HepG2 cells expressing GFP-CD81 fusion protein to IC50 for antiplasmodial activity against multidrug-sensitive Plasmodium falciparum NF54; type: functional
[20] = Apparent intrinsic clearance in mouse liver microsomes at 0.1 uM in presence of NADPH by LC-MS/MS analysis; type: ADME, Microsome
Outline: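 Compound was incubated with mouse liver microsomes for 30 min. Apparent intrinsic clearance (CL_int,app) is reported in μL/min/mg.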

[21] = Intrinsic clearance in Balb/c mouse at 20 mg/kg, po by LC-MS/MS analysis; type: ADME, organism-based; conditions: in vivo
Hemozoin = test: Inhibition of beta-hematin formation assessed as reduction in hemozoin formation incubated for 5 hrs by NP40 detergent-mediated assay
Outline: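 Synthetic hemozoin (β-hematin) formation is driven by the detergent Nonidet P-40. Pyridine is then added to detect unreacted hematin. IC50 is derived from this read-out.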

Plasmodium falciparum [22] = test: Antiplasmodial activity against late stage (IV/V) Plasmodium falciparum NF54 gametocytes incubated for 48 hrs under hypoxia condition by luciferase reporter gene assay; type: functional, organism-based; conditions: NF54, 48 h
Plasmodium falciparum [23] = test: Antiplasmodial activity against early ring-stage synchronized Plasmodium falciparum assessed as increase in free heme after 32 hrs by Giemsa-staining based haemocytometric counting method; type: functional, organism-based
Outline: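 Whole-parasite cell fractionation assay run as a dose response. Free heme and hemozoin were measured intracellularly across increasing compound concentrations.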

Plasmodium falciparum [24] = test: Antiplasmodial activity against early ring-stage synchronized Plasmodium falciparum assessed as decrease in hemozoin formation after 32 hrs by Giemsa-staining based haemocytometric counting method; type: functional, organism-based

Row | Compound | IC50 (Plasmodium falciparum [1]) [nM] | IC50 (Plasmodium falciparum [2]) [nM] | solubility thermodynamic at 20 h [3] [µM] | CC50 (CHO) [nM] | IC50 [4] [nM] | selectivity ratio [5] | IC50 (Plasmodium berghei) [nM] | IC50 (Plasmodium falciparum [6]) [nM] | inhibition at 5 µM (Plasmodium falciparum [7]) [%] | Cmax [8] [nM] | Cmax [9] [nM] | Tmax [10] [h] | half-life [11] [h] | half-life [12] [h] | clearance [13] [mL/min/kg] | Vd [14] [L/kg] | AUCt [15] [µM·h] | AUCt [16] [µM·h] | bioavailability [17] [%] | Ratio [18] | further results
1 | Fc1ccc(-c2nc3c(N4CCC(CN5CCOCC5)CC4)nccc3[nH]2)cc1F | 51 | 120 | 85 (≈ 35.1 µg/mL) | 35000 | ≤ 3000 | 690 | 290 | 1300 | 0 | 300 | 3700 | 0.7 | 25.8 | 13.5 | 19.6 | 20 | 4.17 | 34.6 | 83 | 4.6 | Ratio IC50 [19]: <=6
2 | Cn1ccnc1N1CCN(CC2CCN(c3nccc4[nH]c(-c5cc(F)cc(F)c5)nc34)CC2)CC1 | 29 | 53 | 135 (≈ 66.5 µg/mL) | 33000 |  | 1140 |  |  |  | 1600 | 1700 | 2.3 | 12.2 | 9.2 | 9 | 6 | 7.88 | 19 | 24 | 1.5 | 
3 | CN1CCC(N2CCN(c3nccc4[nH]c(-c5ccc(F)c(F)c5)nc34)CC(F)(F)C2)CC1 | 59 | 160 | 180 (≈ 83.2 µg/mL) | 33000 |  |  |  |  |  |  |  |  |  |  |  |  |  |  |  |  | CLH [20]: 33 µL/min/mg
4 | CN1CCC(N2CCN(c3nccc4[nH]c(-c5ccc(F)c(F)c5)nc34)CC2)CC1 | 71 | 260 | 200 (≈ 82.5 µg/mL) | 33000 |  | 460 |  |  |  | 1700 | 1100 | 2.3 | 8.2 | 10.8 | 11.4 | 4.3 | 6.77 | 6.63 | 11 | 0.9 | CL [21]: 54 mL/min/kg
5 | Fc1ccc(-c2nc3c(N4CCCN(CC5CC5)CC4)nccc3[nH]2)cc1F | 20 | 77 | 200 (≈ 76.7 µg/mL) |  |  | 850 | 17000 | 5300 | 48 |  |  |  |  |  |  |  |  |  |  |  | 
6 | CN1CCCN(c2nccc3[nH]c(-c4ccc(F)c(F)c4)nc23)CC1 | 61 | 100 | 170 (≈ 58.4 µg/mL) | 14000 | 400 |  |  |  |  |  |  |  |  |  |  |  |  |  |  |  | CLH [20]: 145 µL/min/mg
7 | CN1CCN(C2CCN(c3nccc4[nH]c(-c5cc(F)cc(F)c5)nc34)CC2)CC1 | 50 | 170 | 200 (≈ 82.5 µg/mL) | 30000 | > 30000 |  |  |  |  | 300 | 1500 | 1.5 | 12.6 | 9.8 | 34.8 | 30 | 1.95 | 11.8 | 61 | 2.5 | 
8 | CN1CCN(CC2CCN(c3nc(C#N)cc4[nH]c(-c5cc(F)cc(F)c5)nc34)CC2)CC1 | 77 | 49 | < 5 |  |  |  |  |  |  |  |  |  |  |  |  |  |  |  |  |  | IC50 (Hemozoin): 8500 nM
9 | NC1CCN(c2nccc3[nH]c(-c4cccc(OC(F)(F)F)c4)nc23)CC1 | 73 | 1200 | 200 (≈ 75.5 µg/mL) | 42000 |  |  | 14000 | 780 | 95 |  |  |  |  |  |  |  |  |  |  |  | IC50 (Plasmodium falciparum [22]): 2800 nM; IC50 (Hemozoin): 148000 nM; Activity (Plasmodium falciparum [23]): Dose-dependent effect; Activity (Plasmodium falciparum [24]): Dose-dependent effect
